This note sets out measurements from ChEMBL document CHEMBL3526015, “Metabolism of the c-Fos/activator protein-1 inhibitor T-5224 by multiple human UDP-glucuronosyltransferase isoforms” (Drug Metab Dispos, 2011).

Data set [1] deals with T1, UDP-glucuronosyltransferase 1A3 (Homo sapiens, UniProt P35503).
T1 sequence (P35503 whole entry): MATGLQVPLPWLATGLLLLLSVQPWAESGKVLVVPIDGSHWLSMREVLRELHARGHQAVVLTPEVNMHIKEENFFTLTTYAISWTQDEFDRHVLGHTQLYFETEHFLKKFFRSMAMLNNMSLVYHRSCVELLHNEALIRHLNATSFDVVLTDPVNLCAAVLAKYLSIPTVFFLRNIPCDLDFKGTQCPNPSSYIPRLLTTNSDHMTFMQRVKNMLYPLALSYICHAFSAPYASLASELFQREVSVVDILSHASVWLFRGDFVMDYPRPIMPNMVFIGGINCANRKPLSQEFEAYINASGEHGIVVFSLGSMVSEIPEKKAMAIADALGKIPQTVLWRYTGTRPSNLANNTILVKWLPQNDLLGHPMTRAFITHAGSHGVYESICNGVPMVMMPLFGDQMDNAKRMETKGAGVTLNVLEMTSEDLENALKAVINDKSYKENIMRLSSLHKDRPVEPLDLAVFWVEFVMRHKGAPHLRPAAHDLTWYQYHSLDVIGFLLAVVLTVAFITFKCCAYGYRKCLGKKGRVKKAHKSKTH
As to the kind of experiment: Substrate inhibition of human UGT1A3-mediated T-5224 hydroxyl O-glucuronide formation after 10 to 60 mins in presence of UDP-glucuronic acid by HPLC method. The format is ADME. In a few lines: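 Recombinant human UGT1A1, UGT1A3 or UGT1A8 from baculovirus-infected insect cells (0.1 mg protein/mL) in 50 mM Tris-HCl pH 7.5, 8 mM MgCl2, alamethicin, 2% DMSO. T-5224 at 1–50 μM with 2 mM UDPGA for 60 min at 37°C. HPLC with UV at 290 nm. Triplicates fitted to a substrate-inhibition model. kcat uses UGT content quantified by immunoblot against recombinant UGT1A1/UGT2B4 standards.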

Data set [2] concerns the target T2, UDP-glucuronosyltransferase 1A1 (Homo sapiens, UniProt P22309).
T2 sequence (P22309 whole entry): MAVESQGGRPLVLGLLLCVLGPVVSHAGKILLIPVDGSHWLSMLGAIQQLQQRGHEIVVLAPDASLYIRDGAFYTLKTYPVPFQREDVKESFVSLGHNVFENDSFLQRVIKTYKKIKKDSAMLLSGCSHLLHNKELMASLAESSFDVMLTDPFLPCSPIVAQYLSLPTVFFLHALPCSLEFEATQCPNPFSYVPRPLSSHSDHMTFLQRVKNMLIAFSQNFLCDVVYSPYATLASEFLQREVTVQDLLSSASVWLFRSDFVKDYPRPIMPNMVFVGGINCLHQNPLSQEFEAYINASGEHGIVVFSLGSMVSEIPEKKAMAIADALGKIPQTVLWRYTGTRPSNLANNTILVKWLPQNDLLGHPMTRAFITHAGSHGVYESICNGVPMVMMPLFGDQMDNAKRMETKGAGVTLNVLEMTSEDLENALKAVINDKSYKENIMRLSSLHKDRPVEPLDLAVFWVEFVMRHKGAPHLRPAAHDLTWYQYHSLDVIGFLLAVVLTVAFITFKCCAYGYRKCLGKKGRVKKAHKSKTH
As to the kind of experiment: Drug metabolism assessed as human UGT1A1-mediated T-5224 acyl O-glucuronide formation at 10 uM […] in presence of beta-estradiol by HPLC method. It is filed as ADME. The note with it: recombinant enzyme. In a few lines:
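Pooled human liver microsomes or recombinant UGT1A1 were incubated with 10 μM T-5224, 2 mM UDPGA and β-estradiol at 0–500 μM (2% DMSO), in Tris-HCl/MgCl2/alamethicin buffer. Incubation was 10 min (liver microsomes) or 60 min (UGT1A1) at 37°C. G2/G3 were read by HPLC at 290 nm, as mean ± SD, n = 3.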

Data set [3] can be described thus: Drug metabolism in human intestinal microsomes assessed as T-5224 hydroxyl O-glucuronide formation per mg protein after 10 to 60 mins by HPLC method. It is filed as ADME, Intestine, Microsome. The essentials: (§1)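 Pooled liver microsomes (0.5 mg/mL) were incubated 10 min. Pooled intestinal microsomes (0.25 mg/mL) ran 10 min at T-5224 10–50 μM and 20 min at 1–5 μM. Buffer was 50 mM Tris-HCl pH 7.5 with 8 mM MgCl2, alamethicin and 2 mM UDPGA, at 37°C, in triplicate. Glucuronides G2/G3 were read by HPLC at 290 nm and fitted for Vmax/Km.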

Data set [4] in a line: Substrate inhibition of T-5224 hydroxyl O-glucuronide formation in human intestinal microsomes after 10 to 60 mins by HPLC method. The arrangement: species or system Intestine, Microsome. The essentials:
(§2)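 Pooled liver (0.5 mg protein/mL) or intestinal (0.25 mg protein/mL) microsomes in 50 mM Tris-HCl pH 7.5, 8 mM MgCl2, alamethicin, 2% DMSO. T-5224 at 1–50 μM, 5 min preincubation at 37°C, started with 2 mM UDPGA. Incubated 10 min, or 20 min for intestinal microsomes at 1–5 μM. Acetonitrile stop, glucuronides by HPLC at 290 nm. Triplicates fitted to a substrate-inhibition model.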

Data set [5] deals with T2, UDP-glucuronosyltransferase 1A1. Description: Drug metabolism assessed as human UGT1A1-mediated T-5224 hydroxyl O-glucuronide formation at 5 to 50 uM after 60 mins in presence of UDP-glucuronic acid by HPLC method. The format is ADME. The note with it: recombinant enzyme, 1 h.
Data set [6] in a line: Drug metabolism in human intestinal microsomes assessed as T-5224 acyl O-glucuronide formation after 10 to 60 mins by HPLC method. It is filed as ADME, Intestine, Microsome. In a few lines:
as §1

Data set [7] in a line: Substrate inhibition of T-5224 acyl O-glucuronide formation in human intestinal microsomes after 10 to 60 mins by HPLC method. Further details: species or system Intestine, Microsome. The essentials: as §2
A further data set has as its system Liver microsome. Description: Drug metabolism in human liver microsomes assessed as Vmax/Km ratio for T-5224 acyl O-glucuronide formation per mg protein after 10 to 60 mins by HPLC method. It is filed as ADME. In a few lines:
as §2

The target in a further data set is Cytochrome P450 2C19 (Homo sapiens, UniProt P33261). Description: Drug metabolism assessed as human CYP2C19-mediated metabolite formation at 2 uM after 30 mins by HPLC method. The format is ADME. The note with it: recombinant enzyme, 0.5 h. The essentials:
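Each recombinant human P450 was used at 50 pmol/mL with an NADPH-generating system and 2 μM 14C-T-5224 (0.5% DMSO final). Buffer was 100 mM Tris-HCl pH 7.5, except 100 mM potassium phosphate pH 7.4 for CYP2A6 and CYP2C9*1. Incubation ran 30 min at 37°C and was stopped with acetonitrile/methanol. Radioactive metabolite peaks were detected by C18 HPLC.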

Cytochrome P450 2C19, sequence (P33261 whole entry): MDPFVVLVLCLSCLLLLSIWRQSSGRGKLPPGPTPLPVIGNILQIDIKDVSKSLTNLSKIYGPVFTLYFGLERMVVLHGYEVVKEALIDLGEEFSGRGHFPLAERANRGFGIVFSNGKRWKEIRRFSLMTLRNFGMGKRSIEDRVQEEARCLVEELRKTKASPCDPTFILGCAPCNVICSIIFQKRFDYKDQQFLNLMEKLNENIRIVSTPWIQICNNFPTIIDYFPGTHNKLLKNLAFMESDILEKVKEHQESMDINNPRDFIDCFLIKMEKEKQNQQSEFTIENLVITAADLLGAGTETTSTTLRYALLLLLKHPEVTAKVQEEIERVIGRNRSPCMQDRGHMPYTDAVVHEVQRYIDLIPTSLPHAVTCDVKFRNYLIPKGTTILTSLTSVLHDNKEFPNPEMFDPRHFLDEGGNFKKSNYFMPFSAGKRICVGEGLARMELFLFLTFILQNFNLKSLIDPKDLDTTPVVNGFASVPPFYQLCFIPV

In the case of `O=C(O)CCc1cc(C(=O)c2ccc(OC3CCCC3)cc2O)ccc1OCc1ccc2c(O)noc2c1`, the results for the Ki in [1], in [4] and in data set [7] were 2.55 µM, 58 µM and 2.64 µM, respectively. Also, the Drug metabolism entry in [2] is on record as “metabolite_not_detected”; in data set [5], “metabolite_detected”; on Cytochrome P450 2C19, “metabolite_not_detected”. In [3], the Vmax – broadly, the top rate of the reaction or transport when substrate is in excess – is 106 pmol/min. The Michaelis-Menten constant (Km) – broadly, the substrate concentration at which the rate is half of its maximum – in data set [6] stood at 5.88 µM. The Vmax/Km with Liver microsome amounted to 44 µL/min.
